Laboratory results from paper PMC3578163 (Chemical research in toxicology, 2013).

Legend:
hpol ι^26–446 = target: T1, hpol ι^26–446 (Homo sapiens, UniProt Q9UNA4); assay: steady-state single-nucleotide; format: biochemical; settings: for kcat: dCTP insertion
T1 sequence (Q9UNA4 26-446): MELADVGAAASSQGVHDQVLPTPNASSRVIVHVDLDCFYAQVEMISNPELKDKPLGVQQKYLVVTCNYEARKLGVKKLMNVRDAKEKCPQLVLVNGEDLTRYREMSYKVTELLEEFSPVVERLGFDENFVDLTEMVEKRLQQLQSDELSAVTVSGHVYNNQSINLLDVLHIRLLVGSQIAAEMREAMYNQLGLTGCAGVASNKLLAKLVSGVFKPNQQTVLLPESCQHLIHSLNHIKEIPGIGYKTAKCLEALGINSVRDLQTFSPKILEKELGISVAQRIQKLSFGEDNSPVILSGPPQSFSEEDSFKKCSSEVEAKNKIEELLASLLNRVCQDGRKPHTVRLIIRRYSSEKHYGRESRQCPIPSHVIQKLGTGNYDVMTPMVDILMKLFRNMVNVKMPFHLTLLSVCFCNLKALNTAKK
Procedure, shortened: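 Single dCTP insertion on a FAM-labelled primer-template: 5 nM enzyme, 100 nM DNA. Started with dCTP (10 concentrations, 1–1500 μM) plus 2 mM Mg²⁺. MK886 at 20 nM, 50 nM, 1 μM or 10 μM, or DMSO. Time points quenched with 95% formamide/20 mM EDTA; products resolved on 16% acrylamide/7 M urea gels. Velocities fitted to Michaelis–Menten; kcat and KM taken after enzyme correction.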

[1] = tested on: DNA synthesis in cell culture; settings: cited from earlier work
hpol η^1–437 = target: T2, hpol η^1–437 (Homo sapiens, UniProt Q9Y253); assay: polymerase-catalyzed primer extension; format: biochemical; settings: read-out: IC50 for inhibition of DNA polymerase activity; all four dNTPs 0.25 mM, MgCl2 5 mM; 20 nM enzyme, 200 nM DNA, 37 °C
T2 sequence (Q9Y253 1-437): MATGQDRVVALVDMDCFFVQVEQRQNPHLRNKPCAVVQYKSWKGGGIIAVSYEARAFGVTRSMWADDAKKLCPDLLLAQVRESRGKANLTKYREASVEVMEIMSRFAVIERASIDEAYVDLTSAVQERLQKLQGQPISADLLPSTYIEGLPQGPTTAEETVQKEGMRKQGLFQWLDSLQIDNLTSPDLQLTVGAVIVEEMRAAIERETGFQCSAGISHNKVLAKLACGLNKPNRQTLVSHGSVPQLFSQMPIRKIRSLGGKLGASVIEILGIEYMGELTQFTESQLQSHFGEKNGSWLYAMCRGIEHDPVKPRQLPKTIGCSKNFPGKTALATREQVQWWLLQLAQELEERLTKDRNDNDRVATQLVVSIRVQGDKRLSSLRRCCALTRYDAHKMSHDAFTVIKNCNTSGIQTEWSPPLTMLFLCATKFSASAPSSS

With CC(C)c1ccc2c(c1)c(SC(C)(C)C)c(CC(C)(C)C(=O)O)n2Cc1ccc(Cl)cc1 [MK886, 3-[1-(4-chlorobenzyl)-3-t-butyl-thio-5-isoproylindol-2-yl]-2,2-dimethylpropanoic acid] the kcat (hpol ι^26–446; 0.02 μM MK886) was 0.0233 ± 0.0017 s⁻¹, the “Fold decrease in kcat/KM,dNTP” value (hpol ι^26–446; 0.02 μM MK886 vs no inhibitor) was 1.5 and the kcat (hpol ι^26–446; 0.05 μM MK886) was 0.02 ± 0.0017 s⁻¹. For the same molecule, the “Fold decrease in kcat/KM,dNTP” value (hpol ι^26–446; 0.05 μM MK886 vs no inhibitor) was 2.1, the kcat (hpol ι^26–446; 1 μM MK886) was 0.0267 ± 0.0017 s⁻¹ and the “Fold decrease in kcat/KM,dNTP” value (hpol ι^26–446; 1 μM MK886 vs no inhibitor) was 2.1. For the same molecule, the kcat (hpol ι^26–446; 10 μM MK886) was 0.025 ± 0.0017 s⁻¹, the “Fold decrease in kcat/KM,dNTP” value (hpol ι^26–446; 10 μM MK886 vs no inhibitor) was 2.8 and the “mechanism of inhibition of DNA polymerase activity” value (hpol ι^26–446; single-nucleotide insertion, kcat and Km,dNTP both altered) was “mixed-model of inhibition”. The “concentration at which DNA synthesis/replication is inhibited” value [1] was at least 1 µM and the IC50 (hpol η^1–437) was 45.8 ± 8.4 µM.
